Test results reported in ChEMBL document CHEMBL1125788, “Synthesis and ocular antihypertensive activity of new imidazolidine derivatives containing a beta-blocking side chain” (J Med Chem, 1991).
The source made the active and inactive calls.

What was measured:
[1] = biological target: Beta-2 adrenergic receptor (Cavia porcellus, UniProt Q8K4Z4); experiment: The compound was tested for beta-adrenergic activity against Beta-2 adrenergic receptor from guinea pig trachea.
[2] = biological target: T1, Alpha-1A adrenergic receptor (Rattus norvegicus) (UniProt P43140)
T1 sequence (whole entry): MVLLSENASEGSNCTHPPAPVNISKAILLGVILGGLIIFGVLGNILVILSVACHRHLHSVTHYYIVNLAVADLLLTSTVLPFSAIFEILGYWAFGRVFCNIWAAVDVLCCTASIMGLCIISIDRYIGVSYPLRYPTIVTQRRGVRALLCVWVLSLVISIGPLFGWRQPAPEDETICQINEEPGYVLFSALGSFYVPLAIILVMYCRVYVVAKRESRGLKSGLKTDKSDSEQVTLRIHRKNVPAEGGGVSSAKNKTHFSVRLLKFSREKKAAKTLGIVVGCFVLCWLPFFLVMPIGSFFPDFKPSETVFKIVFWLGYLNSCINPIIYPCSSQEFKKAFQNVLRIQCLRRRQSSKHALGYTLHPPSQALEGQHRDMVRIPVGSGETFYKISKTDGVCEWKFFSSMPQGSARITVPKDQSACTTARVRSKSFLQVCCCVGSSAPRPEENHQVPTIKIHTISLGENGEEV

[3] = biological target: T2, Beta-1 adrenergic receptor (Cavia porcellus, UniProt B0FL73); experiment: The compound was tested for beta-adrenergic activity against Beta-1 adrenergic receptor from guinea pig right atria; details: read-out: pA2 (converted)
T2 sequence (B0FL73 whole entry): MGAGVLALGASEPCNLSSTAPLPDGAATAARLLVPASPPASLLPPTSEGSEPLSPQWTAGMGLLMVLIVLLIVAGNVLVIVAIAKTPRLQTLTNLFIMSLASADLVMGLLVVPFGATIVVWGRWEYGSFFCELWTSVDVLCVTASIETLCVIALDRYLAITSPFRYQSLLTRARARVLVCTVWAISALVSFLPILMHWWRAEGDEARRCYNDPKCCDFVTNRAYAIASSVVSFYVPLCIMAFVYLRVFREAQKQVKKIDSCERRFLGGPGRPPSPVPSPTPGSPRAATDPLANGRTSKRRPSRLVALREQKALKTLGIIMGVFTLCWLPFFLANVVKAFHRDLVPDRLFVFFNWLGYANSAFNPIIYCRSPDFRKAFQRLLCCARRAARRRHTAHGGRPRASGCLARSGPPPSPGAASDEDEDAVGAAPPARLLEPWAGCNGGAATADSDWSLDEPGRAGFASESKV
Summary of the method: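 Spontaneously beating isolated right atria (chronotropy) from guinea pigs of 300-500 g. Phentolamine 3.15 × 10^-4 mmol/L in bath. Isoprenaline cumulative curves with ascorbic acid 1.13 × 10^-6 mol/L, before and after 30 min antagonist preincubation. Reported as pA2 or pD'2.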

[4] = biological target: T3, Alpha-1A adrenergic receptor (Rattus norvegicus, UniProt P43140); experiment: The compound was tested for alpha-adrenergic activity against Alpha-1 adrenergic receptor from rat aorta.; details: read-out: pA2 (converted)
T3 sequence (P43140 whole entry): T1 sequence (whole entry)
Summary of the method: (§1)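 Isolated rat aorta strips at 2 g resting tension, stabilized about 1 h. Beta-receptors blocked with propranolol 10^-6 mol/L for 30 min. ED50 by Ariens–Van Rossum. Intrinsic activity = maximum response relative to norepinephrine. Antagonism as pA2 (Schild) or, if non-competitive, pD'2.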

[5] = biological target: T4, Adrenergic receptor alpha-2 (Homo sapiens) (UniProt P08913+P18825+P18089); details: Cavia porcellus
[6] = biological target: T1, Alpha-1A adrenergic receptor (Rattus norvegicus); experiment: Intrinsic activity expressed as ratio of maximum responses to the compound to the maximum response to norepinephrine; IN-Inactive up to a concentration of 1*10e-4 M; format: functional
Summary of the method: as §1, with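 “min. Cumulative norepinephrine curve (10^-10 to 10^-7 mol/L) with ascorbic acid 1.13 × 10^-6 mol/L present.” for “min.”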

[7] = biological target: T4, Adrenergic receptor alpha-2 (Homo sapiens); details: Cavia porcellus; remark: listed apart in the source
[8] = biological target: T2, Beta-1 adrenergic receptor; experiment: The compound was tested for beta-adrenergic activity against Beta-1 adrenergic receptor from guinea pig left atria; details: read-out: pA2 (converted)
Summary of the method: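 Electrically paced isolated left atria (inotropy) from guinea pigs of 300-500 g, 2.5 Hz, 5 ms pulses at 50% above threshold. Phentolamine 3.15 × 10^-4 mmol/L in bath. Cumulative isoprenaline curves with ascorbic acid 1.13 × 10^-6 mol/L, before and after 30 min antagonist preincubation. Reported as pA2 or pD'2.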

[9] = biological target: Beta-2 adrenergic receptor (Cavia porcellus) (UniProt Q8K4Z4)
Chain of Beta-2 adrenergic receptor (Cavia porcellus) (Q8K4Z4 whole entry, looked up): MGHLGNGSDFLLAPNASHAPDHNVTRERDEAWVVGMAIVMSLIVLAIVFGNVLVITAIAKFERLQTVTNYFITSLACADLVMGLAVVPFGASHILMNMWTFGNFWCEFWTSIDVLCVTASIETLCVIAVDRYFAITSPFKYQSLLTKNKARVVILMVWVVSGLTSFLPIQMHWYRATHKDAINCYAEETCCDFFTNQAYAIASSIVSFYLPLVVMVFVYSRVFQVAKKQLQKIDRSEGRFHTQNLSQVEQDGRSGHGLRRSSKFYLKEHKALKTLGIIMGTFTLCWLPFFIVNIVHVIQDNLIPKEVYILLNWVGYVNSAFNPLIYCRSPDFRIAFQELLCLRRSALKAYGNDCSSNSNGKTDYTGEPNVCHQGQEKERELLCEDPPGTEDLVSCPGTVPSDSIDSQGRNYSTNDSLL

[10] = biological target: T5, Adrenergic receptor alpha-2 (Homo sapiens, UniProt P08913+P18825+P18089); experiment: The compound was tested for alpha-adrenergic activity against alpha-2 adrenergic receptor from guinea pig vas deferens.; design: species or system Cavia porcellus; details: target entry is the homologue from another species
T5 sequence (P08913 whole entry): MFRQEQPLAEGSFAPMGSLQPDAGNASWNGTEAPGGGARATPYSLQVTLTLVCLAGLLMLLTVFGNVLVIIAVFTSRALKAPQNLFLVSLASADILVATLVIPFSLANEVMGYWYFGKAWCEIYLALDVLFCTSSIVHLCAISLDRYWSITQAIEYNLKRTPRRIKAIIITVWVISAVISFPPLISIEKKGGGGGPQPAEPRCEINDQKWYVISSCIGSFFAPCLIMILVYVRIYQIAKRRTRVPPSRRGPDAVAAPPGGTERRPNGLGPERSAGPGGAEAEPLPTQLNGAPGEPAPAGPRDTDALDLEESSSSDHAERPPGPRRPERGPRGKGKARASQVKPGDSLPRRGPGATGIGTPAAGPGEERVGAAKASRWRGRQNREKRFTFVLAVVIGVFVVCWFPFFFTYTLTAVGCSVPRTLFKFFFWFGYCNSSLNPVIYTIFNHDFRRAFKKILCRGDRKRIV
T5 sequence (P18825 whole entry): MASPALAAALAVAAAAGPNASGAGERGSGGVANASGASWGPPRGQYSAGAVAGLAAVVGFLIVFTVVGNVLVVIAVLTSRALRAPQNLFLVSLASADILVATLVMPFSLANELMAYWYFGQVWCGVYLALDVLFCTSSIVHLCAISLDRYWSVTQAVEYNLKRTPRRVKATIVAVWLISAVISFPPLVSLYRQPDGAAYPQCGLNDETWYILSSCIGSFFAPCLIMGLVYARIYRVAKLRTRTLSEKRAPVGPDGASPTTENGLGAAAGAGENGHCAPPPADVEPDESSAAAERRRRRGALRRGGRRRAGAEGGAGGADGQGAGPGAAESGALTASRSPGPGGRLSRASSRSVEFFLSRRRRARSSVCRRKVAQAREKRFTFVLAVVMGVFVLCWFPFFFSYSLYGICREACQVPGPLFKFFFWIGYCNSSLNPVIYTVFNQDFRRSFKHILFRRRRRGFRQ
T5 sequence (P18089 whole entry): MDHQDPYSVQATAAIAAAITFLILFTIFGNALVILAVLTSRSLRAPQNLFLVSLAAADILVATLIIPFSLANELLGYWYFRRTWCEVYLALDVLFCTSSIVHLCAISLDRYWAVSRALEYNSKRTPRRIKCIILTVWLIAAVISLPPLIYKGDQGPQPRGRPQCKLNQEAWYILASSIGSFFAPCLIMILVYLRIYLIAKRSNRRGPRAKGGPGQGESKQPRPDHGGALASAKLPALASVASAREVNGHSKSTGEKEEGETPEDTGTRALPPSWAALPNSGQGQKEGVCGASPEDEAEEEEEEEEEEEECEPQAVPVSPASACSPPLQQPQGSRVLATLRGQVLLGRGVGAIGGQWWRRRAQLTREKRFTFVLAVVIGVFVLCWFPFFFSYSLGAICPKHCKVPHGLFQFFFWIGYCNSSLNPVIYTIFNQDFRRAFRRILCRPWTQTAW

[11] = biological target: T1, Alpha-1A adrenergic receptor (Rattus norvegicus); remark: listed apart in the source
[12] = biological target: T1, Alpha-1A adrenergic receptor (Rattus norvegicus); experiment: Intrinsic activity expressed as ratio of maximum responses to the compound to the maximum response to norepinephrine; IN-Inactive up to a concentration of 1*10e-5 M; format: functional
Summary of the method: as §1, with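 “min. Cumulative norepinephrine curve (10^-10 to 10^-7 mol/L) with ascorbic acid 1.13 × 10^-6 mol/L present.” for “min.”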

[13] = biological target: T1, Alpha-1A adrenergic receptor (Rattus norvegicus); remark: listed apart in the source
[14] = biological target: T4, Adrenergic receptor alpha-2 (Homo sapiens); details: Cavia porcellus; remark: listed apart in the source
[15] = biological target: T1, Alpha-1A adrenergic receptor (Rattus norvegicus); remark: listed apart in the source
[16] = biological target: T1, Alpha-1A adrenergic receptor (Rattus norvegicus); experiment: Intrinsic activity expressed as ratio of maximum responses to the compound to the maximum response to norepinephrine; IN-Inactive up to a concentration of 1*10e-3 M; format: functional
Summary of the method: as §1, with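 “min. Cumulative norepinephrine curve (10^-10 to 10^-7 mol/L) with ascorbic acid 1.13 × 10^-6 mol/L present.” for “min.”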

[17] = biological target: T4, Adrenergic receptor alpha-2 (Homo sapiens); experiment: The compound was tested for alpha-adrenergic activity against alpha-2 adrenergic receptor from guinea pig vas up to a concentration of 1*10e-3 M; details: Cavia porcellus; target entry is the homologue from another species
[18] = biological target: T1, Alpha-1A adrenergic receptor (Rattus norvegicus); experiment: The compound was tested for alpha-adrenergic activity against Alpha-1 adrenergic receptor from rat aorta;IN- Inactive up to a concentration of 1*10e-3 M
Summary of the method: as §1, with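 “min. Cumulative norepinephrine curve (10^-10 to 10^-7 mol/L) with ascorbic acid 1.13 × 10^-6 mol/L present.” for “min.”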

Chain of Beta-2 adrenergic receptor (Q8K4Z4 whole entry): as the sequence (Q8K4Z4 whole entry, looked up) above

| SMILES | Kb [1] [µM] | Kb [3] [µM] | Kb [4] [µM] | pD2 [7] | Kb [8] [µM] | other results |
| --- | --- | --- | --- | --- | --- | --- |
| C/C(=N\OCC(O)CNC(C)(C)C)c1cc(Cl)c(OC(C)C2=NCCN2)c(Cl)c1 (stereo unspecified) | 15.8 | 1.48 | 3.98 | 3.93 | 1.45 | pD2 [2]: inactive; pA2 [5]: inactive; Intrinsic activity [6]: inactive |
| CC(C)(C)NCC(O)COc1cc(Cl)c(NC2=NCCN2)c(Cl)c1 (stereo unspecified) |  | 50.1 | > 63.1 | 3.52 | > 100 | pD2 [2]: inactive; pA2 [9]: inactive; pA2 [10]: 5.12; Intrinsic activity [6]: inactive |
| CC(C)(C)NCC(O)COCC1CN=C(Nc2c(Cl)cccc2Cl)N1 (stereo unspecified) |  | 1.02 |  | 6.4 | > 10 | pA2 [9]: inactive; pD2 [11]: inactive; Intrinsic activity [12]: inactive; pA2 [13]: inactive; pA2 [14]: inactive |
| Clc1cccc(Cl)c1NC1=NCCN1 |  |  |  |  |  | pD2 [15]: 7.84 |
| C/C(=N\OCC(O)CNC(C)(C)C)c1cc(Cl)c(NC2=NCCN2)c(Cl)c1 (single isomer, unassigned; (+)) [listing 1 of 2 here] | 79.4 | 50.1 | 7.94 |  | 50.1 |  |
| C/C(=N\OCC(O)CNC(C)(C)C)c1cc(Cl)c(NC2=NCCN2)c(Cl)c1 (single isomer, unassigned; (+)) [listing 2 of 2 here] |  |  |  | 5.1 |  | Intrinsic activity [16]: inactive; pA2 [17]: inactive; pD2 [18]: inactive |
| C/C(=N\OCC(O)CNC(C)(C)C)c1cc(Cl)c(NC2=NCCN2)c(Cl)c1 (stereo in doubt; 3) [listing 1 of 2 here] | 100 | 39.8 | 4.07 |  | 39.8 |  |
| C/C(=N\OCC(O)CNC(C)(C)C)c1cc(Cl)c(NC2=NCCN2)c(Cl)c1 (stereo in doubt; 3) [listing 2 of 2 here] |  |  |  | 4.63 |  | Intrinsic activity [16]: inactive; pA2 [17]: inactive; pD2 [18]: inactive |
| C/C(=N\OCC(O)CNC(C)(C)C)c1cc(Cl)c(NC2=NCCN2)c(Cl)c1 (stereo in doubt; (-)-3) [listing 1 of 2 here] | 100 | 50.1 | 12.6 |  | 25.1 |  |
| C/C(=N\OCC(O)CNC(C)(C)C)c1cc(Cl)c(NC2=NCCN2)c(Cl)c1 (stereo in doubt; (-)-3) [listing 2 of 2 here] |  |  |  | 4.9 |  | Intrinsic activity [16]: inactive; pA2 [17]: inactive; pD2 [18]: inactive |
| Clc1cccc(Cl)c1N=C1NCCN1 [CLONIDINE] |  | 39.8 |  |  | 63.1 |  |
